From PubChem
An excerpt weighted towards active compounds, which were near 4% of everything screened.
FN deposit inh – fibronectin deposition inhibition; AH1F fibroblasts, Alexa488-fibronectin deposition fluorescence, overnight; inhibition, % at 12.6 µM; 350,000 compounds, 0.086% hits;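 active = mean inhibition across replicates of 30% or more, regardless of how many single replicates reach that level; inconclusive = mean under 30% yet at least half of replicates reach 30%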;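 note: positive control wells lacked labelled fibronectin entirely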
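test system = AH1F fibroblasts assembling fluorescent fibronectin matrix | quantity = 10000 AH1F cells per well | buffer or medium = DMEM plus 2% serum, read in PBS | doses = single dose, pinned | incubation = 1 h cell attachment, overnight exposure to compound and label | detection = fluorescence at 485 nm excitation, 525 nm emission | read-out basis = inhibition from reduced deposited-fibronectin fluorescence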
SIRT5 inh – sirtuin-5 (human) deacylase inhibition; Q9NXA8; Purified SirT5, succinyl-peptide AMC, trypsin-coupled fluorescence; inhibition, % at 15 µM; 330,000 compounds, 1.1% hits; AID 652115; in the data active = inhibition above about 15%; inconclusive = no clear call, values can overlap the other calls
Target sequence (Q9NXA8 whole entry, looked up): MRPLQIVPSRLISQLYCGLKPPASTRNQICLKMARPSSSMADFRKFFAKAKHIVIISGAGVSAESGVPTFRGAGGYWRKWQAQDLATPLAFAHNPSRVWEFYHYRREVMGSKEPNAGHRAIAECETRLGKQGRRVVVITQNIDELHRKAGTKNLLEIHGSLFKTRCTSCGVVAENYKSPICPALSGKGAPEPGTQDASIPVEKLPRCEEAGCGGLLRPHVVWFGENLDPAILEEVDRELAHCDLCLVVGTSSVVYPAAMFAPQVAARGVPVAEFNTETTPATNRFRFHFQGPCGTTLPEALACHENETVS
E-sel inducer – E-selectin induction on HUVECs; HUVEC E-selectin immunofluorescence imaging; normalized: neutral wells 0, TNF-alpha wells 100; activation, % at 7.58 µM; 260,000 compounds, 0.37% hits; AID 686992;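 active = mean E-selectin-positive cell signal at least 10% of the positive control, reached in at least 60% of replicates, without over 20% cell loss; inconclusive = no rule given, readout overlaps actives, possibly toxicity-flagged; inactive = the rest, including those meeting only one limit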
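Test system: HUVEC; input: 3,000 HUVEC/well; measured by: immunofluorescence imaging; read-out: % PE-positive cells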
FGF22 binding – FGF22 (human) thermal shift binding | recombinant FGF22 thermal shift, SYPRO orange fluorescence; percent of sucrose octasulfate shift, DMSO zero | activity (Tm shift, normalised), % at 9.99 µM | 340,000 compounds, 1.5% hits;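 active = mean Tm shift, scaled 0 neutral to 100 positive control, at about 1.3% or above, every replicate too, limit read from the data; inconclusive = no clear call, values can overlap the other calls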
Target sequence (Q9HCT0 whole entry, looked up): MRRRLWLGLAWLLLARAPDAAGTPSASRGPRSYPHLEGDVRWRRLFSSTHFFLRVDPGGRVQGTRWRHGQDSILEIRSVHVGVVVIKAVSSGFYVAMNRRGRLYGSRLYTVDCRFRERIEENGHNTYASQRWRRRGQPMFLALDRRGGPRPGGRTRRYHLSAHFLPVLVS
rRNA inh HTS – selective bacterial rRNA inhibition in E. coli | E. coli WT GFP vs humanized-ribosome RFP mutants, fluorescence, 24 h; hits give low values; DMSO median 0, no signal -100 | GFP signal change (wild-type ribosome), % (concentration not given with the values) | 350,000 compounds, 1.6% hits | AID 720706;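 active = significant combined selectivity score with lowered wild-type GFP, culture density cut under 30%, mutant RFP and density less affected; inactive = any of these conditions unmet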
C2C12 statin – suppressors of simvastatin-induced myotoxicity in C2C12 myotubes; ATP luminescence, 48 h; scaled: DMSO 0, geranylgeraniol control 100; rescue of ATP level, % at 7.49 µM; 330,000 compounds, 0.78% hits;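 active = mean ATP rescue above about 67%, or every replicate alone reaching that limit, limit read from the data, passing the limit was not always enough; inconclusive = no clear call, values can overlap the other calls; inactive = mean under the limit and some replicate under it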;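 note: myotubes were challenged with 10 µM simvastatin during compound exposure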
Numbers without * were called inactive; u = inconclusive; x = not tested or not shown.

SMILES	FN deposit inh	SIRT5 inh	E-sel inducer	FGF22 binding	rRNA inh HTS	C2C12 statin
C[C@@H]1CN([C@H](C)CO)C(=O)c2cccc(N(C)C)c2O[C@@H]1CN(C)C(=O)NC1CCCCC1	3	27*	0	0	-1	-7
COc1ccc(C(=O)NCc2cc(C(C)C)no2)cc1OC1CCN(C(C)C)CC1	6	-7	x	0	20	-6
N/C(=N/OC(=O)c1ccccc1Cl)c1nonc1N	-7	-1	x	0	-23*	x
COc1ccc2c(c1OC)C(=O)N1N=C(c3ccc(F)cc3)CC21 (centres undefined)	6	3	x	44*	2	2
CC1(C)C(=O)N(c2ccccc2)C(=O)c2ccccc21	-1	x	52*	0	10	x
Cn1cnc(S(=O)(=O)N[C@@H]2CC[C@H](CC(=O)Nc3ccccc3)O[C@H]2CO)c1	-8	-8	0	0	-2	4
COc1ccc(CNC(=O)COC(=O)c2c(-c3c(F)cccc3Cl)noc2C)cc1OC	x	x	x	x	x	2
O=C(Nc1ccc2nn(-c3ccc(F)cc3)nc2c1)c1cccnc1	-15	-7	6	44*	4	x
C[C@@H]1CN([C@@H](C)CO)C(=O)c2cccc(NC(=O)Nc3ccc(C(F)(F)F)cc3)c2O[C@H]1CN(C)C(=O)NC1CCCCC1	x	101*	2	0	0	-39
CNC[C@@H]1Oc2c(cccc2N(C)C)C(=O)N(C)C[C@H]1C	11	x	x	x	2	x
COc1ccccc1N1CCN(/N=C/C=C/c2ccccc2[N+](=O)[O-])CC1	-1	1	15	0	-17*	x
Cc1ccc2nc3c(c(C(=O)OC4CCOC4=O)c2c1)CCCC3 (centres undefined)	-4	-4	0	43*	12	0
COc1ccc(NC(=O)c2ccc(-c3ccc(OC)cc3)s2)cc1	-7	-3	-3	43*	14	x
C[C@H]1CN([C@@H](C)CO)C(=O)Cc2cc(NC(=O)Cn3cnnn3)ccc2O[C@@H]1CN(C)Cc1ccc2c(c1)OCO2	x	-2	x	0	3	9
COc1ccc(CN(C)C[C@@H]2Oc3ccc(NC(=O)c4ccncc4)cc3C(=O)N([C@H](C)CO)C[C@H]2C)cc1	x	-4	93*	0	-3	-7
O=C(CCc1ccccc1)N/N=C/c1cc(Br)ccc1O	16	-1	x	0	-16*	x
C[C@H](CO)N1C[C@H](C)[C@H](CN(C)S(=O)(=O)c2ccc(F)cc2)Oc2cc(Br)ccc2S1(=O)=O	-6	2	0	0	-4	-55
C[C@@H]1CN([C@H](C)CO)C(=O)c2cc(NC(=O)CCCCCC(=O)Nc3ccccc3N)ccc2O[C@@H]1CN(C)C(=O)Nc1ccc(F)cc1	x	-4	9	0	0	x
C[C@@H]1CCCCO[C@H](CN(C)C(=O)c2ccccc2)[C@H](C)CN([C@@H](C)CO)C(=O)c2cc(NC(=O)c3ccccc3)ccc2O1	-6	6	x	x	-52	x
O=C(Nc1cccnc1)c1ccccc1NS(=O)(=O)c1ccc(F)cc1	5	1	0	1	-32*	-4
C[C@H](CO)N1C[C@H](C)[C@@H](CN(C)C(=O)Nc2ccc(F)cc2)OCCCC[C@H](C)Oc2ccc(NS(=O)(=O)c3cccs3)cc2C1=O	x	5	1	-1	0	38
N#C[C@H]1[C@@H](c2ccccc2-c2ccccc2F)[C@@H](CO)N1C(=O)Cc1ccccc1	6	2	0	0	-7	x
COc1cccc(C(=O)Oc2cc3c4c(c2)C(C)=CC(C)(C)N4C(=O)C3=O)c1	x	-2	x	-1	-20*	7
C[C@@H]1CN([C@@H](C)CO)C(=O)c2cc(NC(=O)C3CC3)ccc2O[C@H]1CN(C)Cc1ccc2c(c1)OCO2	x	-1	-1	0	5	-27
O=C(CC(=O)NCc1ccc(Cl)cc1)NCc1ccccc1	-1	-3	1	0	2	8
SMILES	FN deposit inh	SIRT5 inh	E-sel inducer	FGF22 binding	rRNA inh HTS	C2C12 statin
CCN(CC)c1ccc(/C=N/NC(=O)c2cccc(S(=O)(=O)N3CCOCC3)c2)c(O)c1	11	0	0	43*	-30	-14
Cn1c(=O)c2c(ncn2CC(=O)OCC(=O)NC2CCCc3ccccc32)n(C)c1=O (centres undefined)	-3	x	x	x	x	88*
CO[C@H]1CN(C)C(=O)c2cc(NC(=O)C3CC3)ccc2OC[C@@H](C)N(Cc2cccc(F)c2)C[C@@H]1C	-15	1	0	0	-2	-3
COc1ccc(-c2nnc3sc(C(C)N4C(=O)c5ccccc5C4=O)nn23)cc1 (centres undefined)	-2	4	1	0	-45*	3
CNC[C@H]1Oc2ccc(NC(=O)Nc3ccccc3)cc2CC(=O)N([C@@H](C)CO)C[C@H]1C	x	-1	0	0	1	1
C[C@H](CO)N1C[C@H](C)[C@H](CN(C)S(=O)(=O)c2ccc(F)cc2)Oc2cc(C#Cc3ccc(F)cc3)ccc2S1(=O)=O	2	27*	0	0	-1	21
O=C(Oc1ccc(Cl)cc1N1C(=O)CCC1=O)c1ccco1	-6	x	x	x	x	66*
COc1ccc(OCC2c3cc(OC)c(OC)cc3CCN2C(=O)C(C)C)cc1 (centres undefined)	-4	3	0	0	-24*	x
C(=N\N1CCN(c2ccccn2)CC1)/c1cccc2ccccc12	2	-6	0	0	-21*	x
C[C@@H](NC(=O)C[C@H]1CC[C@H](NC(=O)C2CC2)[C@H](CO)O1)c1ccccc1	-1	2	0	0	0	0
CCc1cc(CNC(=O)CCc2nnc(CCCc3ccccc3)o2)on1	-3	20*	4	0	9	-5
COc1ccc(S(=O)(=O)N(CC(=O)NCc2ccco2)c2ccccc2)cc1	-4	x	x	x	x	-1
C/C=C/c1ccc2c(c1)O[C@@H](CN(C)Cc1ccc(F)cc1)[C@H](C)CN([C@H](C)CO)S2(=O)=O	-6	16*	0	0	x	-47
CCN(CC)S(=O)(=O)c1cccc(C(=O)NC(C(=O)NC2=NCCS2)C(C)C)c1 (centres undefined)	x	x	x	x	x	81*
CC(C)CC#Cc1ccc([C@H]2[C@H]3CN(C(=O)Nc4ccc(F)cc4)CC(=O)N3[C@H]2CO)cc1	x	3	0	x	-31	x
CC(C)NC(=O)N(C)C[C@@H]1Oc2ccc(NC(=O)CCN3CCOCC3)cc2C(=O)N([C@@H](C)CO)C[C@H]1C	x	-2	33*	0	4	10
COc1ccc(CCNC(=O)CSc2nc(-c3ccco3)cc(C(F)(F)F)n2)cc1OC	x	8	x	0	-6	13
Cc1ccc(OCCC(=O)OCC(=O)c2c(N)n(CC(C)C)c(=O)n(C)c2=O)cc1	-10	-1	x	0	-6	-1
Cc1noc(C)c1S(=O)(=O)Nc1ccc2c(c1)C(=O)N([C@@H](C)CO)C[C@@H](C)[C@@H](CN(C)S(=O)(=O)c1cn(C)cn1)OCCCC[C@H](C)O2	-3	-2	x	x	6	x
COc1ccccc1NS(=O)(=O)c1cccc(C(=O)N/N=C/c2ccc(OCC(=O)O)cc2)c1	7	4	3	1	4	x
O=C1OC(c2ccc3ccccc3c2O)(c2ccc3ccccc3c2O)c2ccccc21	x	1	1	0	-41*	5
COC(=O)C[C@@H]1C[C@@H]2c3cc(NC(=O)Nc4ccc(F)cc4)ccc3O[C@@H]2[C@H](CO)O1	4	x	0	0	-2	-9
Cc1ccc(C(=O)NNC(=O)c2cccc(Br)c2)cc1	0	-2	x	0	8	11
